High-throughput results (PubChem)
In the library only some 2.6% were active in any assay of this set; here they are far more common.
SENP6 block: SENP6 protease inhibitors, primary screen, biochemical, luminescence, uHTS. AID 2599, 2010. Sentrin-specific protease 6 (Homo sapiens), Q9GZR1. Recombinant SENP6 catalytic domain, aminoluciferin luminescence. 330,000 tested, 1.8% active. inhibition, % at 10 µM;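 active means inhibition above about 50% at the single tested dose, limit read from the data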
SENP8 block-1: SENP8 protease inhibitors, primary screen, biochemical, luminescence. inhibition, % at 10 µM. 330,000 tested, 1.2% active. purified SENP8, Z-RLRGG-aminoluciferin cleavage. AID 2540, 2010. Sentrin-specific protease 8 (Homo sapiens), Q96LD8; in the data active means inhibition above about 50%
SENP7 inh: SENP7 protease inhibitors, primary screen, biochemical, luminescence, uHTS; 330,000 tested, 1.5% active; inhibition, % at 5 µM; recombinant SENP7, Z-RLRGG-aminoluciferin luminescence, 40 min; Sentrin-specific protease 7 (Homo sapiens), Q9BQF6;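 active means inhibition above about 50% at the single test dose, limit read from the data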
Target sequence (Q9BQF6 706-1050 limits assumed): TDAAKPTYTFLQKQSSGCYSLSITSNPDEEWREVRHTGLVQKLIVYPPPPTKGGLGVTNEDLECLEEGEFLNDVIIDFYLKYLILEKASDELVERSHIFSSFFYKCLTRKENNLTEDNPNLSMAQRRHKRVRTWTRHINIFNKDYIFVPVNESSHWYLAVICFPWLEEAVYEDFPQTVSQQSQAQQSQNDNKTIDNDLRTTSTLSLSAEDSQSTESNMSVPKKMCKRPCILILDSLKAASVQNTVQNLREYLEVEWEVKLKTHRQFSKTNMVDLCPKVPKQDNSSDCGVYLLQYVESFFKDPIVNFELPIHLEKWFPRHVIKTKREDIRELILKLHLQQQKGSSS
SENP1 FRET inh: human SENP1 catalytic domain inhibitors, primary screen, biochemical, FRET, uHTS; Sentrin-specific protease 1 (Homo sapiens), Q9P0U3; recombinant SENP1 catalytic domain, CyPet-SUMO1-YPet FRET cleavage; inhibition, % at 10 µM; 360,000 tested, 0.21% active;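 active means inhibition at least 30% at 10 µM, raw YFP signal under a set limit, fluorescence ratio 0.5 to 1.5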
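Assay system: hSENP1 catalytic domain, recombinant. Amount: SENP1 enzyme, 20 pM final. Schedule: 50 min reaction, RT, dark. Technique: FRET, CFP and YFP emission. Control set: no-enzyme wells low, DMSO-plus-enzyme wells high control.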
SENP8 block-2: human SENP8 protease inhibitors, primary screen, biochemical, fluorescence, Nedd8 protein substrate, uHTS | Sentrin-specific protease 8 (Homo sapiens), Q96LD8 | recombinant SENP8 | inhibition, % at 20 µM | 360,000 tested, 0.64% active | AID 602440, 2012; in the data active means inhibition mostly above about 40%, no sharp cut-off; inactive means mostly below about 27%
Platelet DG rel: inhibitors of platelet dense granule secretion, primary screen, cell-based, MLPCN, human platelets | human platelet-rich plasma, SFLLRN dense granule ATP release, luminescence | inhibition, %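 (compounds screened at 7.5 µM in platelet-rich plasma)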 | 300,000 tested, 0.22% active;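 active means mean replicate score, as percent of positive control, at or above 50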
SENP8 confirm: SENP8 protease inhibitors, retest, confirmation, biochemical, luminescence, single concentration. shares compounds with SENP7 inh. Recombinant SENP8, Z-RLRGG-aminoluciferin luminescence, 60 min. inhibition, % at 12.5 µM. 6,200 tested, 40% active;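 active means mean inhibition across replicates above about 50%, limit read from the data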
SENP6 conf: SENP6 protease inhibitors, confirmation, biochemical, luminescence, single concentration | shares compounds with SENP7 inh | recombinant SENP6, Z-RLRGG-aminoluciferin luminescence | inhibition, % at 12.5 µM | 6,200 tested, 58% active
SENP7 confirm: SENP7 protease inhibitors, retest, confirmation, biochemical, luminescence, single concentration. shares compounds with SENP7 inh. recombinant SENP7, Z-RLRGG-aminoluciferin luminescence, 40 min. inhibition, % at 12.5 µM. 6,200 tested, 69% active
Casp3 select: caspase-3 protease inhibitors, confirmation, selectivity assay for SENP inhibitor project, biochemical, single concentration. shares compounds with SENP7 inh. purified caspase-3, Z-DEVD-aminoluciferin luminescence, 60 min. inhibition, % at 12.5 µM. 6,200 tested, 60% active;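 active means mean inhibition above about 50%, limit read from the data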
Target sequence (P42574 28-227 limits assumed): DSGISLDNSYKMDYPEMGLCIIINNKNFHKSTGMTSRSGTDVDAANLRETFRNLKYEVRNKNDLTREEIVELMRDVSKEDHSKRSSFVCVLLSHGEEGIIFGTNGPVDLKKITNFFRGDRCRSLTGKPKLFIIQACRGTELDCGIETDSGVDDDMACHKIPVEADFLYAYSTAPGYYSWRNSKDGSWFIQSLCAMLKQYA
Luc interf: interferes with luciferase luminescence in SENP counter-screen; shares compounds with SENP7 inh; 6,200 tested, 39% active; inhibition, % at 12.5 µM; Pre-incubated SENP8/Z-RLRGG-aminoluciferin, luciferase luminescence interference; AID 488919;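 active means mean inhibition above about 50% when retested at one dose, limit read from the data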
Of the large screens only hits and unclear results are named; the others gave an inactive call (follow-up assays come after a bar, where shown).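 How the source made its calls, unless noted: active means mean inhibition above about 50% in the one-dose retest (limit read from the data); inactive means the rest.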

COc1ccccc1NC(=O)COC(=O)c1c[nH]c(=O)[nH]c1=O	none
S=C(Nc1ccc(Cl)cc1)c1nc2ccccc2[nH]1	SENP6 block 59 | SENP8 confirm inactive | SENP6 conf inactive | SENP7 confirm 92 | Casp3 select 71 | Luc interf inactive
O=C(/C=C/c1ccccc1)Nc1cccnc1Cl	SENP6 block 74, SENP8 block-1 66 | SENP8 confirm 69 | SENP6 conf 60 | SENP7 confirm 90 | Casp3 select 84 | Luc interf 73
Cn1cc(-c2nnc(-c3ccccc3)o2)c2ccccc21	SENP7 inh 68 | SENP8 confirm inactive | SENP6 conf inactive | SENP7 confirm inactive | Casp3 select inactive | Luc interf inactive
O=[N+]([O-])c1ccc(C=Nc2cccc3ccccc23)s1	SENP6 block 58 | SENP8 confirm inactive | SENP6 conf inactive | SENP7 confirm inactive | Casp3 select inactive | Luc interf inactive
CC(C(=O)NC(C)(C)C)N1C(=O)c2cccc3cccc(c23)C1=O (centres undefined)	none
CCCc1ccc(-c2ccc(/C=C/C(=O)O)cc2)nc1	none (no result: SENP6 block, SENP8 block-1, SENP7 inh)
CCN(CC)c1ccc(Nc2nc(-c3cccnc3)cs2)cc1	SENP6 block 62.1, SENP8 block-1 56.8 | SENP8 confirm 55.8 | SENP6 conf 51.7 | SENP7 confirm 87.8 | Casp3 select inactive | Luc interf inactive
Cc1ccc2c(c1)COc1c3ccc(C(=O)N4CCOCC4)cc3nn1-2	SENP6 block 71, SENP7 inh 69 | SENP8 confirm 72 | SENP6 conf 69 | SENP7 confirm 90 | Casp3 select 88 | Luc interf 76
C/C(=N\OC(=O)NC1CCCCC1)c1sc(-c2ccccc2)nc1C	none
COc1ccccc1CCn1c(N)c(C#N)c2nc3ccccc3nc21	SENP6 block 51 | SENP8 confirm inactive | SENP6 conf inactive | SENP7 confirm inactive | Casp3 select inactive | Luc interf inactive
CCCOc1cccc(C(=O)Nc2ccc3c(c2)OCCO3)c1	SENP6 block 77.1, SENP8 block-1 53.1, SENP7 inh 66.2 | SENP8 confirm 69.3 | SENP6 conf 66.6 | SENP7 confirm 86.1 | Casp3 select 59.3 | Luc interf 54.8
CSc1nnc(CCNC(=O)OC(C)(C)C)o1	none
CCOC(=O)C1(C(F)(F)F)N=C(C(F)(F)F)Nc2ccccc21 (centres undefined)	SENP7 inh 71.5 | SENP8 confirm inactive | SENP6 conf inactive | SENP7 confirm inactive | Casp3 select inactive | Luc interf inactive
O=C(COC(=O)C1=COCCO1)Nc1ccc([N+](=O)[O-])cc1C(F)(F)F	none (no result: Platelet DG rel)
Cc1c(C(=O)Nc2ccccn2)oc2ccccc12	SENP6 block 64.3, SENP8 block-1 57.0, SENP7 inh 75.9 | SENP8 confirm inactive | SENP6 conf 54.8 | SENP7 confirm 79.1 | Casp3 select 56.3 | Luc interf 55.6
O=C(O)c1ccc2c3n(nc2c1)-c1ccc(Cl)cc1CO3	SENP6 block 98, SENP8 block-1 94, SENP7 inh 94 (no result: SENP1 FRET inh, SENP8 block-2) | SENP8 confirm 98 | SENP6 conf 99 | SENP7 confirm 103 | Casp3 select 98 | Luc interf 96
S=C(Nc1ccccc1)c1ccccn1	SENP6 block 63.9, SENP8 block-1 53.8, SENP7 inh 59.1 | SENP8 confirm inactive | SENP6 conf inactive | SENP7 confirm 82.9 | Casp3 select 59.1 | Luc interf inactive
Cc1cc(N)n(-c2nc3ccccc3s2)n1	SENP6 block 86.9, SENP8 block-1 86.3, SENP7 inh 93.5 | SENP8 confirm 91.6 | SENP6 conf 92.8 | SENP7 confirm 100.1 | Casp3 select 92.9 | Luc interf inactive
Cc1ccc(C)c(NC(=O)c2cnn3ccccc23)c1	none
Cc1cccc(/C(N)=N/OC(=O)c2ccoc2C)c1	SENP6 block 97, SENP8 block-1 94, SENP7 inh 98 | SENP8 confirm 97 | SENP6 conf 97 | SENP7 confirm 102 | Casp3 select 97 | Luc interf 96
CCOc1cc2c(C#N)c(N3CCCC3)nc(N)c2c(N)n1	none
COc1ccc(NC(=O)N(C)C[C@@H]2OCc3cnnn3CCCC(=O)N([C@@H](C)CO)C[C@H]2C)cc1	none (no result: SENP6 block, SENP8 block-1, SENP7 inh, Platelet DG rel)
CC1CC(=O)NN=C1c1cccs1 (centres undefined)	none
COc1cc(/C=C2\C(=O)N(c3ccc(NC(C)=O)cc3)N=C2c2ccccc2)ccc1O	none
CCOC(=O)c1cnc2c(C)cccc2c1NCCCN1CCOCC1	none
Cc1ccc2nc(-c3ccccc3)cn2c1	SENP6 block 99, SENP8 block-1 95, SENP7 inh 99, Platelet DG rel 73 | SENP8 confirm 99 | SENP6 conf 100 | SENP7 confirm 103 | Casp3 select 99 | Luc interf 98
CC(C)(C)NC(=O)CN(C(=O)Cn1nnc(-c2ccccc2F)n1)c1cccc2c1CCCC2	none
Cc1cc(C(=O)Nc2ccc(Br)cc2)cs1	SENP7 inh 59.8 | SENP8 confirm inactive | SENP6 conf inactive | SENP7 confirm inactive | Casp3 select inactive | Luc interf inactive
COc1ccc(C(O)c2nc(-c3ccc(N(C)C)cc3)cs2)cc1 (centres undefined)	none (no result: SENP6 block, SENP8 block-1, SENP7 inh, Platelet DG rel)
